# Screens (PubChem)
# Compounds with a hit are over-represented: about 1.7% of the library has one in this group of screens.
# Neddyl block – cullin neddylation inhibition; TR-FRET cullin neddylation, biochemical; inhibition, % at 25 µM; 360,000 tested, 0.58% active; AID 651699; in the data active means inhibition above about 36%
# Target sequence (P61081 whole entry, looked up): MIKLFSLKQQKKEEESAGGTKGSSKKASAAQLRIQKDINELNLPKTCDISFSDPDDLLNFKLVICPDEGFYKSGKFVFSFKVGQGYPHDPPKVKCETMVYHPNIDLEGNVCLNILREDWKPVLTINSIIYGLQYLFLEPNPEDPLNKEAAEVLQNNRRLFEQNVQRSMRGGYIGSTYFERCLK
# Target sequence (Q13564 whole entry, looked up): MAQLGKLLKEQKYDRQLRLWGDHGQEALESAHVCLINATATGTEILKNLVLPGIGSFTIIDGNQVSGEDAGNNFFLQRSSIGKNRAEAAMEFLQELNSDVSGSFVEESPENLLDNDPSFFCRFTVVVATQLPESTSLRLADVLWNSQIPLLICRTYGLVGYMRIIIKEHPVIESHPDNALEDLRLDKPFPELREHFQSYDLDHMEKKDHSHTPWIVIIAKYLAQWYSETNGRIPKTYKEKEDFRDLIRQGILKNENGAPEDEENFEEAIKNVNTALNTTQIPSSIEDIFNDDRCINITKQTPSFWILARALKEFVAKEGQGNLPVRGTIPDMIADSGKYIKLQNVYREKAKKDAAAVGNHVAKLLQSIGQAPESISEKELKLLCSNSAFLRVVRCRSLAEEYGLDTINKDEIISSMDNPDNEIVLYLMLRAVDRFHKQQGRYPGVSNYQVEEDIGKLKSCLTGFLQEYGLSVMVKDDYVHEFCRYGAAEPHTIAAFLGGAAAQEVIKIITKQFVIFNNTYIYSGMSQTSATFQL
# DSG3 Ab inh – blocks pemphigus antibody binding to human desmoglein-3. 310,000 tested, 0.48% active. binding (percent of control), % at 10 µM. P32926. DSG3-coupled beads, scFv-anti-DSG3-GFP binding, flow cytometry; stronger effect = lower value;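 active means binding more than 3 SD below its plate's average and above zero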;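 further: hits lower antibody fragment binding to DSG3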
# Efflux pump mplx – antifungal efflux pump inhibition, Nile Red retention. S. cerevisiae Candida pump triplex. inhibition, % at 10 µM. 330,000 tested, 0.44% active;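 active means plate passing quality check with inhibition over a set limit, or well fluorescence over plate mean plus 4 SD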;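 further: Nile Red retained in pooled yeast measured as flow cytometry median fluorescence; 0% = buffer negative control and 100% = Enniatin B positive control; higher means more Nile Red kept so more efflux inhibition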
# Arrestin-AP2 inh – inhibitors of human beta-arrestin and AP2 interaction; FITC-arrestin peptide / GST-AP2 beads, flow cytometry; AP2 beta2 appendage carries R879A mutation; inhibition, % at 10 µM; 340,000 tested, 0.31% active;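 active means inhibition above a set limit, near 3 SD of compounds lacking own fluorescence, cut at about 54% in these data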;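 further: plate controls were DMSO wells for no effect and 5 µM unlabelled arrestin peptide for full effect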
#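 Test system: GST-tagged AP2 beta2-adaptin appendage (R879A) on 4 µm glutathione beads; also added: fluorescein-tagged arrestin peptide at 50 nM final; timing: 12 min plus 1 h, RT; signal: flow cytometry, FL1 (488/535 nm); read-out: percent drop in bead-associated FITC signal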
# Cmpd fluor yeast – compound fluorescence in yeast efflux pump counter-screen; fluorescence ratio to DMSO, % at 10 µM; AID 588517; S. cerevisiae AD/pABC3, flow cytometry; 1,700 tested, 4% active; shares compounds with Efflux pump mplx;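 active means fluorescence ratio to DMSO above its plate's cutoff, the plate mean ratio plus 5 SD, cut at about 210% in these data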;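 further: unstained yeast with no Nile Red so the signal is compound autofluorescence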
# Mdr1 pump inh – inhibitors of Candida albicans Mdr1 efflux pump | S. cerevisiae AD/CaMDR1, Nile Red efflux, flow cytometry | inhibition, % at 10 µM | shares compounds with Efflux pump mplx | AID 588518 | 1,700 tested, 1% active; in the data active means inhibition above about 26%;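 further: 0% = DMSO vehicle and 100% = reference inhibitor; higher means more Nile Red retained so more efflux inhibition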
# Cdr2 pump inh – Candida Cdr2 efflux pump inhibition; 1,700 tested, 4% active; S. cerevisiae AD/CaCDR2, Nile Red retention, flow cytometry; Nile Red retention ratio vs DMSO, % at 10 µM; shares compounds with Efflux pump mplx; in the data active means Nile Red retention ratio vs DMSO above about 190%;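 further: higher ratio means more blocking of Cdr2 efflux of the dye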
# CaCdr1 efflux inh – Candida Cdr1 efflux pump inhibition. inhibition, % at 10 µM. 1,700 tested, 1% active. S. cerevisiae AD/CaCDR1, Nile Red efflux, flow cytometry. shares compounds with Efflux pump mplx;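 active means inhibition above the screen-wide mean plus twice its standard deviation, cut at about 32% in these data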
# Active calls of the source: *; i = inactive; · = not tested or not shown; + = active, no number.
SMILES,Neddyl block,DSG3 Ab inh,Efflux pump mplx,Arrestin-AP2 inh,Cmpd fluor yeast,Mdr1 pump inh,Cdr2 pump inh,CaCdr1 efflux inh
COc1cccc(C2c3c(C)nn(-c4ccc([N+](=O)[O-])cc4)c3N=C3C(=O)Nc4ccccc4N32)c1 (centres undefined),7.5,93.2,0.4*,46.4,103.1,0.0,98.5,-0.1
COc1cc(/C=C2\SC(=S)N(NC(=O)c3cccnc3)C2=O)ccc1O,-61.7,98.2,0.0,1.8,103.1,-0.1,107.2,0.0
CCOC(=O)Cn1nc(/C=C/c2ccc(OC)cc2)ccc1=O,7.7,114.0,0.0,11.0,·,·,·,·
CC(=O)c1ccc(S(=O)(=O)NCCC(=O)NC2CCN(Cc3ccccc3)CC2)cc1,-1.8,154.5,0.1,14.0,·,·,·,·
CN1CCN(c2ccccc2NC(=O)c2ccc(-c3ccc(Cl)c(Cl)c3)o2)CC1,37.9*,·,8.1*,-14.7,85.5,0.0,101.7,0.0
CCN1CCN(c2ccc(NC(=O)c3cc(OC)c(OC)c(OC)c3)cc2)CC1,-6.3,108.2,-0.1,31.6,·,·,·,·
O=C(/C=C/c1cccs1)N1CCC2(CC1)Oc1ccc(F)cc1C(=O)C21CC(c2ccccc2)=NO1 (centres undefined),-2.2,100.0,0.6*,1.4,107.9,0.2,95.4,0.1
Fc1ccc(/C=C/c2nnc(-c3cccs3)o2)cc1,10.2,99.1,0.1,12.9,·,·,·,·
CCOc1cccc(N(C(=O)CCC(=O)Nc2cc(C)on2)C(C(=O)NC(C)(C)C)c2ccc(OC)cc2)c1 (centres undefined),-2.2,·,0.5*,3.8,110.0,0.0,120.4,-0.1
O=C1OC(c2ccco2)=N/C1=C\c1ccc(-c2cccc(C(F)(F)F)c2)o1,17.9,91.1,1.2*,4.1,93.3,0.1,112.4,0.1
COc1ccc(/C=N/NC(=O)c2cc(-c3ccc(C)cc3C)nc3ccccc23)cc1COC(C)=O,·,·,0.1,3.5,·,·,·,·
COc1ccc(C(CCN2CCCC2)c2c(OC)cc(OC)c3c(-c4ccccc4)cc(=O)oc23)cc1 (centres undefined),38.5,103.5,0.0,1.2,·,·,·,·
CC/C(O)=C(\C#N)c1nnc2n1CCCCC2,4.7,101.3,6.7*,13.4,105.7,-0.2,95.4,-0.2
CCN(CC)c1ccc2c(Cl)c(Br)c(=O)oc2c1,27.1,·,8.6*,4.2,451.8*,1.1,504.4*,1.2
O=C(COC(=O)c1ccccc1Br)NCCN1C(=O)CSC1=O,7.2,·,1.1*,40.5,98.6,-0.4,93.0,0.2
O=C(N1CCOCC1)N1CCN(S(=O)(=O)c2cccc([N+](=O)[O-])c2)CC1,-33.6,99.6,1.8*,2.9,104.5,0.2,96.3,0.0
Cn1cc(-c2cccc(C(F)(F)F)c2)cc(C#N)c1=O,35.7,96.5,0.0,8.1,·,·,·,·
COC(=O)[C@H](CCSC)NC(=O)NCc1ccccn1,-0.2,99.9,0.8*,2.8,104.6,0.1,112.2,-0.1
COc1ccc2c(c1)OC[C@H]1[C@H]2N2C(=O)c3cc(OC)c(OC)cc3NC(=O)[C@@]2(C)[C@H]1c1ccccc1,-169.9,95.5,48.2*,-0.5,538.8*,79.2*,111.6,33.5*
Cc1ccc2c(c1)C(=O)N1[C@H]3c4cc(Cl)ccc4OC[C@@H]3[C@H](c3ccccc3)[C@]1(C)C(=O)N2,i,96.4,-0.2,6.9,100.2,-0.3,99.3,-0.1
COc1ccc(OC)c(S(=O)(=O)Nc2ccc(O)c(Sc3ncn[nH]3)c2)c1,-1.6,104.2,-0.4,2.0,96.1,-0.2,93.2,-0.1
Nc1ccccc1S(=O)(=O)c1ccccc1N,4.9,100.9,-0.1,7.3,·,·,·,·
O=C(O)C1CCCCC1C(=O)Nc1ccccc1C(=O)N1CCN(c2ccc(F)cc2)CC1 (centres undefined),-5.1,101.9,-0.6,17.5,·,·,·,·
c1cnc(NCCSSCCNc2ncccn2)nc1,-4.8,104.5,·,·,·,·,·,·
Cc1cc(C(F)(F)F)nn1CC(=O)NNC(=S)Nc1ccc(Cl)cc1,-2.8,104.6,0.1,12.8,·,·,·,·
O=C(c1cc(COc2cccc(C(F)(F)F)c2)on1)N1CCC(c2ccncc2)CC1,-1.8,92.3,0.5*,35.0,146.1,3.5,206.4*,2.6
O=C(CSc1ccc(Br)cc1)N1CCN(S(=O)(=O)c2ccccc2)CC1,-10.3,104.3,2.0*,-3.5,104.5,0.0,105.1,0.1
